# Source: PubChem BioAssay (SRMLSC)
# The entries come from a sample that favours hits as a whole.
# Yeast life ext – compounds extending yeast replicative lifespan, primary screen, S. cerevisiae, OD615; S. cerevisiae growth with nicotinamide; deaD strain in restrictive glucose medium; inhibition of the nicotinamide effect, % at 10 µM; actives 0.68% (n = 130,000); AID 775, 2007;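 active means inhibition above a set limit, placed 3 SD over the median of all compounds, cut at about 26% in these data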;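 further: 0% = nicotinamide-treated wells and 100% = cells grown without nicotinamide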
#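 System: Modified budding yeast, DeaD strain | Buffer or medium: Restrictive glucose medium | Also added: 1.5 mM nicotinamide | Doses: 10 µM single point, 0.25% DMSO | Schedule: 48 h compound exposure at 30 °C, humidified | Detection: Absorbance at 615 nm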
# Yeast growth inh – growth inhibitors of yeast BB579 in restrictive medium, primary screen, yeast lifespan-shortening project, S. cerevisiae; actives 0.51% (n = 140,000); AID 804, 2007; OD615, 48 h; inhibition, % at 10 µM;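 active means inhibition above a set limit, 3 SD over the mean compound inhibition, cut at about 44% in these data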
#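 Test system: DeaD yeast strain BB579 / Buffer or medium: restrictive glucose-based CSMM-D medium / Doses: single 10 µM dose / Schedule: 4 h cell preincubation, 48 h compound exposure, 30 °C humidified / Technique: culture absorbance at 615 nm / Controls: amphotericin B positive control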
# PostGolgi yeast – phenotypic screen on post-Golgi transport, primary screen | post-Golgi transport phenotypic cell assay | inhibition, % at 10 µM | actives 0.9% (n = 98,000);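 further: yeast cells grown in 1536-well plates; yeast grown about 18 h at 30C before absorbance read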
# PostGolgi ctrl – growth inhibition of yeast control strain, primary screen, counter-screen for post-Golgi transport modulator project; AID 738, 2007; actives 5% (n = 98,000); efflux-deficient yeast background strain, growth absorbance A615, 16 h; inhibition, % at 10 µM
# The depositor's hits bear a star; · = no result shown. Unless noted, no stated cut-off is given here; in the data, active means inhibition above about 30%; inactive means the rest.
SMILES,Yeast life ext,Yeast growth inh,PostGolgi yeast,PostGolgi ctrl
O=C(CCCn1c(=O)c2sccc2n(Cc2ccc(F)cc2)c1=O)NCc1ccco1,-7.2,-56.5,0.2,11.6
CCCCNC(c1ccccc1)c1ccncc1 (centres undefined),-5.5,3.1,-6.1,5.6
C=C(C)CC1(NC(C)c2ccccc2)CCCCC1 (centres undefined),4.9,-7.5,·,·
CC12CCC(C(=O)Nc3ccccc3Cl)(C(Br)C1=O)C2(C)C (centres undefined),4.3,-9.1,·,·
COc1cccc(CNC(=O)C23CN(Cc4ccccc4)CC2C(c2ccc([N+](=O)[O-])cc2)=NO3)c1 (centres undefined),-1.4,-34.2,-3.9,33.2*
c1ccc(OCc2nn3c(Cn4cnc5ccccc54)nnc3s2)cc1,-12.8,-51.4,-4.6,41.6*
O=c1[nH]c2ccccc2c2nc3ccccn3c12,-26.1,79.8*,-0.9,9.2
Cc1c(NC(=O)Cn2ccc([N+](=O)[O-])n2)c(=O)n(-c2ccccc2)n1C,-11.5,-40.7,-0.7,15.6
Cc1ncsc1C(=O)NCc1ccc(N2CCCC2=O)cc1,-8.7,-13.1,-14.3,2.6
CCc1cc2c(SCC(=O)Nc3ccc(Cl)cn3)ncnc2s1,6.5,-47.3,·,·
Cc1c(Nc2nc3ccccc3nc2N2CCN(c3ccccc3)CC2)c(=O)n(-c2ccccc2)n1C,-1.2,-20.2,1.9,34.0*
COc1ccc(/C=C2/SC(=O)N(NS(=O)(=O)c3ccccc3)C2=S)cc1OC,32.2*,12.2,0.9,18.7
Cc1nc2sc3c(c2c(=O)[nH]1)CCC3,-4.8,-34.7,-0.8,-8.8
Fc1ccc(-c2cc(C(F)(F)F)nc(NCc3cccs3)n2)cc1,0.4,-59.4,·,·
O=S(=O)(c1ccc(Cl)cc1)N1CCN(C2CCN(Cc3ccccc3)CC2)CC1,1.3,-14.7,89.9*,27.0
CN(c1ccccc1)c1nc(-n2ccnc2)nc(-n2ccnc2)n1,-32.3,-61.1,48.3*,55.2*
Cc1cc(C)n(-c2nc(-n3nc(C)cc3C)c3c4c(sc3n2)COC(C)(C)C4)n1,13.2,-36.5,0.1,14.4
CCCCOc1ccc(CNC(=S)N/N=C/c2ccc(OC)c(OC)c2)cc1,-5.7,-17.4,-5.9,33.4*
Cc1nnc(SCC(=O)Nc2ccc(-c3nc4ccccc4s3)cc2)s1,-2.8,-24.1,·,·
Cc1ccc(CNC(=O)CSCC(=O)O)cc1,-1.6,-8.2,3.8,41.4*
Cc1ccc(S(=O)(=O)c2nc(NCc3ccc4c(c3)OCO4)sc2Cl)cc1,-1.1,-11.9,-9.7,48.5*
O=C(OCn1ncc(Br)c(Br)c1=O)c1c(F)cccc1F,21.8,36.4,57.4*,26.1
Cc1nn(-c2ccccc2)c2c1C(=O)N(c1ccccc1)C(=O)C(C)(C)C2,-1.4,-24.1,4.3,35.5*
Cc1ccc2nc(C(F)(F)F)c(C#N)c(N)c2c1,-14.9,-18.5,-4.6,35.7*
CCN1CCN(S(=O)(=O)c2cccs2)CC1,-4.6,5.3,-1.9,-6.1
SMILES,Yeast life ext,Yeast growth inh,PostGolgi yeast,PostGolgi ctrl
Brc1cccc(-c2nc(-c3ccncc3)no2)c1,-13.9,-13.3,12.6,42.7*
CCc1cc2c(=O)n(Cc3ccco3)c(SCC(=O)N3CCCc4ccccc43)nc2s1,-4.5,-33.0,19.4,17.6
COc1ccc(-c2onc(C)c2-c2ccccc2)c(O)c1,-8.9,-71.9,1.5,18.3
O=C(Nc1ccc(F)cc1)N(CCCN1CCOCC1)Cc1cc2cc3c(cc2[nH]c1=O)OCCO3,-17.3,-15.9,1.8,39.5*
Cc1cccc(NC(=O)c2ccc(C3SCC(=O)N3CCc3ccccc3)cc2)c1C (centres undefined),-7.6,-43.2,-6.7,9.1
Cc1nc2ccccc2c2oc(C(=O)NCC3COc4ccccc4O3)cc12 (centres undefined),-14.1,-27.5,4.7,41.7*
CC1CN(c2nc(-c3ccccc3)nc3ccccc23)CC(C)O1 (centres undefined),-5.4,-33.8,2.9,41.0*
CCOC(=O)N1CCN(S(=O)(=O)c2cc(Br)cc3c2N(C(=O)CC)CC3)CC1,-2.8,-28.8,20.4,0.6
O=C(Nc1ccc(S(=O)(=O)N2CCc3ccccc32)cc1)c1ccco1,-2.1,-46.6,5.6,44.4*
C=C(C)CNC(=S)Nc1sc2c(c1C(=O)OCC)CC(C)(C)OC2,-1.1,-23.0,·,·
CCCn1c(N)c(C(c2ccc(C(=O)OC)cc2)N2CCN(c3ccccc3)CC2)c(=O)[nH]c1=O (centres undefined),-14.0,2.4,-22.6,-3.3
Cc1nn(-c2ccccc2)c(C)c1/C=N/NC(=O)c1cc(C23CC4CC(CC(C4)C2)C3)[nH]n1,-4.2,-11.7,-2.3,60.2*
O=C1c2[nH]nc(-c3ccccc3O)c2C(c2ccccc2F)N1Cc1ccco1 (centres undefined),-9.2,-6.0,-3.1,9.8
CCOC(=O)N1CCC(Nc2c(NCCCOC)c(=O)c2=O)CC1,0.5,-39.6,9.4,47.4*
CCOC(=O)c1cnc2ccc(OCC)cc2c1N1CCN(c2ccccc2)CC1,-0.8,-42.6,8.7,54.3*
CCC(CC)C(=O)Nc1c(C)n(C)n(-c2ccccc2)c1=O,57.1*,-4.9,2.7,16.9
Cc1noc(C)c1S(=O)(=O)N(CC(=O)N1CCCC1)c1ccc(C(C)C)cc1,-2.2,-14.4,-15.7,-0.2
CCOC(=O)c1c(NC(=O)c2c(Br)cnn2CC)sc(C)c1C,·,0.7,·,·
Cc1ccc(/C(N)=N/OC(=O)c2ccc(Cl)cc2Cl)cc1,-11.1,98.7*,·,·
Nc1nonc1C(=O)NCCN=Cc1ccccc1O,-8.4,0.3,8.7,-8.5
CCc1cc2cccc(C)c2nc1SCC(=O)N1CCN(C(=O)c2ccco2)CC1,-6.9,-47.0,-4.2,36.0*
CCCCNc1ncnc2c1cnn2-c1ccc(Cl)cc1,-9.1,-33.6,-2.2,35.4*
CC(C)(C)c1cc(Br)ccc1OCC(=O)Nc1ncn[nH]1,-2.4,-3.2,6.8,30.4*
O=[N+]([O-])c1ccc(CCNc2cccc3ccccc23)c([N+](=O)[O-])c1,10.5,-14.7,·,·
Cc1ccnc2nc(C(=O)OCC(=O)NCCc3ccccc3)nn12,-0.8,-48.5,·,·
SMILES,Yeast life ext,Yeast growth inh,PostGolgi yeast,PostGolgi ctrl
CC1=NN(C(N)=S)C(=O)C1N=Nc1ccccc1C (centres undefined),-0.8,-12.6,8.5,30.4*
CCN1C(=O)/C(=C/c2ccc(C)o2)N(C)C1=S,-5.8,5.5,·,·
O=[N+]([O-])c1cc(Cl)cc(/C=N\Nc2ccccn2)c1O,-1.0,40.2,80.0*,19.3
CN1CCN(C(=S)Nc2cc([N+](=O)[O-])ccc2Cl)CC1,45.2*,-20.6,·,·
O=C(/C=C1\NCC2c3ccccc3CCN2C1=O)c1ccccc1 (centres undefined),-12.5,-8.4,-3.7,8.2
C=CCNC(=O)c1onc(CSc2cccc(OC)c2)c1C(=O)O,-2.9,-80.3,-2.4,6.8
CC(=O)N1CCCc2cc(S(=O)(=O)NC(C(=O)NCc3ccc(C)cc3)C(C)C)ccc21 (centres undefined),-3.6,-25.5,8.4,0.6
c1ccc(-c2ccc(OCCOCCn3cncn3)cc2)cc1,-18.4,-50.3,-3.3,44.3*
